# Experimental data as given in ChEMBL document CHEMBL2203264, “Optimization of imidazo[4,5-b]pyridine-based kinase inhibitors: identification of a dual FLT3/Aurora kinase inhibitor as an orally bioavailable preclinical development candidate for the treatment of acute myeloid leukemia” (J Med Chem, 2012).
# The source made the active and inactive calls. No cut-off for these calls is given here.
# What was measured:
# [1] = Clearance in Sprague-Dawley rat at 5 mg/kg, iv; assay type: ADME, organism-based; parameters: dose 5 mg/kg, route intravenous; settings: in vivo
# In short: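 Female Sprague–Dawley rats given 5 mg/kg iv in 10% DMSO, 5% Tween 20, 85% saline, 0.3% 1 M HCl. Serial tail vein bleeds at 15 and 30 min and 2, 4, 6, 24 h; plasma protein-precipitated with methanol with olomoucine internal standard; drug quantified by LC–MS (positive ESI MRM). Clearance given as L/h and mL/min/kg.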
# Caco-2 = assay: Permeability across human Caco2 cells; assay type: ADME, cell-based
# [2] = AUC (infinity) in Balb/C mouse at 5 mg/kg, iv; assay type: ADME, organism-based; parameters: time infinity, dose 5 mg/kg, route intravenous; settings: plasma
# In short: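 Female Balb/C mice dosed iv at 5 mg/kg in 10% DMSO, 5% Tween 20 in saline. Mice killed at 5, 15, 30 min and 1, 2, 4, 6, 24 h. Plasma from cardiac blood was methanol-precipitated with olomoucine internal standard, then analysed by LC–MS (positive ESI MRM).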
# [3] = Lipophilicity, log D of the compound; assay type: physicochemical; settings: octanol/water
# Plasma = assay: Plasma protein binding in mouse; assay type: ADME, cell-free
# Mus musculus [4] = assay: Toxicity in CrTacNCr-Fox1(nu) athymic mouse assessed as adverse condition at 50 to 100 mg/kg, po administered 10 days post implantation daily for 7 days; assay type: organism-based; parameters: dose 50-100 mg/kg, route oral; settings: in vivo
# Cytochrome P450 3A4 = Cytochrome P450 3A4 (Homo sapiens, UniProt P08684); assay: Inhibition of human liver microsome CYP3A4 by LC-MS-MS analysis; assay type: ADME
# In short: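 Pooled human liver microsomes (50 donors) at 0.5 mg/mL protein, 10 min incubation; metabolite detected by LC-MS/MS with positive ESI.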
# [5] = molecular target: Platelet-derived growth factor receptor beta (Homo sapiens) (UniProt P09619); assay: Inhibition of PDGFRB at 1 uM
# In short: (§1)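 KINOMEScan competition-binding panel of 442 kinases (386 nonmutant) tested at 1 μM. Binding is read as percent of control ligand competition; <10% of control counts as a hit for the S(10) score.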
# [6] = molecular target: Vascular endothelial growth factor receptor 1 (Homo sapiens) (UniProt P17948); assay: Inhibition of FLT1 at 1 uM; in short: as §1
# Mus musculus [7] = assay: Inhibition of Histone H3 phosphorylation in tumor of human MV4-11 cells xenografted CrTacNCr-Fox1(nu) athymic mouse at 50 to 100 mg/kg, po bid for 4 days measured after 2 hrs post final dose; assay type: functional, organism-based
# In short: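 MV4-11 xenograft-bearing athymic mice dosed orally at 50 or 100 mg/kg twice daily for 4 days, starting 17 days after implantation. Tumors harvested 2 h after the final dose. Western blotting for phospho-histone H3 (S10) and phospho-Stat5 (Y694), with total histone H3, total Stat5 and GAPDH as loading controls.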
# Mus musculus [8] = assay: Volume of distribution in Balb/C mouse at 5 mg/kg, iv and 5 mg/kg, po; assay type: ADME, organism-based; settings: in vivo
# In short: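 Female Balb/C mice given 5 mg/kg po or iv in 10% DMSO, 5% Tween 20 in saline. Killed at 5, 15, 30 min and 1, 2, 4, 6, 24 h; plasma from cardiac blood. Methanol protein precipitation with olomoucine internal standard, then LC-MS (reverse-phase C18, positive ESI MRM).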
# [9] = molecular target: Proto-oncogene tyrosine-protein kinase receptor Ret (Homo sapiens) (UniProt P07949); assay: Inhibition of RET at 1 uM; in short: as §1
# Mus musculus [10] = assay: Toxicity in CrTacNCr-Fox1(nu) athymic mouse assessed as body weight loss at 50 to 100 mg/kg, po administered 10 days post implantation daily for 7 days; assay type: organism-based; parameters: dose 50-100 mg/kg, route oral; settings: in vivo
# Cytochrome P450 1A2 = molecular target: T1, Cytochrome P450 1A2 (Homo sapiens, UniProt P05177); assay: Inhibition of human liver microsome CYP1A2 by LC-MS-MS analysis
# T1 sequence (P05177 whole entry): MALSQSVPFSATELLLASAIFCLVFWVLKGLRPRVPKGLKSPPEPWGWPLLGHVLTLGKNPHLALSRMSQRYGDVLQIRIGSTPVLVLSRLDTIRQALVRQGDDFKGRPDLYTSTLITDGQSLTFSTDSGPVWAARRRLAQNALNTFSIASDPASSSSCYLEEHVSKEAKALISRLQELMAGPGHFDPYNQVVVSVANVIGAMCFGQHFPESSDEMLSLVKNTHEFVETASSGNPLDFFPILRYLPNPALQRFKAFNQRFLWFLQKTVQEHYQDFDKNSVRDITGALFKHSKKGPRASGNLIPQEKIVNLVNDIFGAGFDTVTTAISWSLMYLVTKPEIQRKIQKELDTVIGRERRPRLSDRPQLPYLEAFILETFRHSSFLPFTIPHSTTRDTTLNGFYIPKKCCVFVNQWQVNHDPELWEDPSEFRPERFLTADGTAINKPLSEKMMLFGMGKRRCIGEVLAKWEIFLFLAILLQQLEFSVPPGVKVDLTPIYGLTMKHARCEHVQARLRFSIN
# MV4-11 [11] = assay: Antitumor activity against human MV4-11 cells xenografted in po dosed CrTacNCr-Fox1(nu) athymic mouse assessed as tumor growth inhibition administered 10 days post implantation twice daily for 7 days; assay type: functional, organism-based
# In short: (§2)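 Female adult athymic nude mice implanted subcutaneously with 10^7 FLT3-ITD-positive MV4-11 cells; treatment started 10 days after implantation, once mean tumor volume was at least 100 mm^3. Oral dosing at 50 or 100 mg/kg (n = 5 per group), twice daily for 7 days, then once daily for a further 4 days. Vehicle: 10% DMSO, 20% PEG 400, 5% Tween 80, 65% water. Tumor volume followed to day 60.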
# MV4-11 [12] = assay: Antitumor activity against human MV4-11 cells xenografted in CrTacNCr-Fox1(nu) athymic mouse assessed as tumor growth inhibition at 100 mg/kg, po bid administered 10 days post implantation daily for 7 days measured after 11 days; assay type: functional, organism-based; parameters: dose 100 mg/kg; in short: as §2
# MV4-11 [13] = assay: Antitumor activity against human MV4-11 cells xenografted in CrTacNCr-Fox1(nu) athymic mouse assessed as reduction in tumor relapse at 50 to 100 mg/kg, po bid administered 10 days post implantation daily for 7 days measured after 60 days; assay type: functional; parameters: scale not given: the % may be the effect or the level left; settings: dose mg/kg 50-100
# In short: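 Female adult CrTacNcr-Fox1(nu) athymic mice, s.c. 10^7 FLT3-ITD-positive MV4-11 cells; treatment began at 10 days (mean tumor volume at least 100 mm^3). Oral 50 or 100 mg/kg in 10% DMSO, 20% PEG 400, 5% Tween 80, 65% water, or vehicle alone; n = 5 per group. Dosed twice daily for 7 days, then once daily for 4 days; study ended day 60.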
# Sequence of Platelet-derived growth factor receptor beta (Homo sapiens) (P09619 whole entry): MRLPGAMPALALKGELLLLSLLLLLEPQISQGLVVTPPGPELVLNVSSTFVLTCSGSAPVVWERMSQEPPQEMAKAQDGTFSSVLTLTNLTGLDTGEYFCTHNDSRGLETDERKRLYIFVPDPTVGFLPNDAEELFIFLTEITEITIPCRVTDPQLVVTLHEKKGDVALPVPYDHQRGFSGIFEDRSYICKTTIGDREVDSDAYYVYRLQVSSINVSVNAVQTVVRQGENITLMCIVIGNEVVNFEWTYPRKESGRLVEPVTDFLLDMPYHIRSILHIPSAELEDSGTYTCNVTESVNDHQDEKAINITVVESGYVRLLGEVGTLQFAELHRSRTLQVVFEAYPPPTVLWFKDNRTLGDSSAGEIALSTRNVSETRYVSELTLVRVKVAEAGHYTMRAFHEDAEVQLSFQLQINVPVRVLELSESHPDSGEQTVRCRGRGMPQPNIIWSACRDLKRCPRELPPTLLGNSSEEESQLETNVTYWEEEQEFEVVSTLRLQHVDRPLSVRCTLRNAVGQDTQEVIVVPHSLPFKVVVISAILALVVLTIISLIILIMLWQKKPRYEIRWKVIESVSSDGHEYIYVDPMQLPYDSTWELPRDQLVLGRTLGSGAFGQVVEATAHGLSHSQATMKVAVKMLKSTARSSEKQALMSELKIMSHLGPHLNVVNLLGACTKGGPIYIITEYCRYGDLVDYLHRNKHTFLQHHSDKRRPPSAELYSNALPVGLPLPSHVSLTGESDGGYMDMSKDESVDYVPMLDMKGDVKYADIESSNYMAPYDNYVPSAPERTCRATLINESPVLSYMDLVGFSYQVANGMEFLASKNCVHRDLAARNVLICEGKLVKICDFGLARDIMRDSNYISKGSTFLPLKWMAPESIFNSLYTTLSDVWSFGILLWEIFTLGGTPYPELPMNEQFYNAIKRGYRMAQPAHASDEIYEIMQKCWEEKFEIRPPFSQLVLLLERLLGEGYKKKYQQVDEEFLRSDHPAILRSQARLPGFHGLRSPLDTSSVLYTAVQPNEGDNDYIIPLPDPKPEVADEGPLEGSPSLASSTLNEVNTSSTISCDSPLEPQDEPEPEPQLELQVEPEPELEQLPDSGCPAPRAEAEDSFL
# Sequence of Proto-oncogene tyrosine-protein kinase receptor Ret (Homo sapiens) (P07949 whole entry): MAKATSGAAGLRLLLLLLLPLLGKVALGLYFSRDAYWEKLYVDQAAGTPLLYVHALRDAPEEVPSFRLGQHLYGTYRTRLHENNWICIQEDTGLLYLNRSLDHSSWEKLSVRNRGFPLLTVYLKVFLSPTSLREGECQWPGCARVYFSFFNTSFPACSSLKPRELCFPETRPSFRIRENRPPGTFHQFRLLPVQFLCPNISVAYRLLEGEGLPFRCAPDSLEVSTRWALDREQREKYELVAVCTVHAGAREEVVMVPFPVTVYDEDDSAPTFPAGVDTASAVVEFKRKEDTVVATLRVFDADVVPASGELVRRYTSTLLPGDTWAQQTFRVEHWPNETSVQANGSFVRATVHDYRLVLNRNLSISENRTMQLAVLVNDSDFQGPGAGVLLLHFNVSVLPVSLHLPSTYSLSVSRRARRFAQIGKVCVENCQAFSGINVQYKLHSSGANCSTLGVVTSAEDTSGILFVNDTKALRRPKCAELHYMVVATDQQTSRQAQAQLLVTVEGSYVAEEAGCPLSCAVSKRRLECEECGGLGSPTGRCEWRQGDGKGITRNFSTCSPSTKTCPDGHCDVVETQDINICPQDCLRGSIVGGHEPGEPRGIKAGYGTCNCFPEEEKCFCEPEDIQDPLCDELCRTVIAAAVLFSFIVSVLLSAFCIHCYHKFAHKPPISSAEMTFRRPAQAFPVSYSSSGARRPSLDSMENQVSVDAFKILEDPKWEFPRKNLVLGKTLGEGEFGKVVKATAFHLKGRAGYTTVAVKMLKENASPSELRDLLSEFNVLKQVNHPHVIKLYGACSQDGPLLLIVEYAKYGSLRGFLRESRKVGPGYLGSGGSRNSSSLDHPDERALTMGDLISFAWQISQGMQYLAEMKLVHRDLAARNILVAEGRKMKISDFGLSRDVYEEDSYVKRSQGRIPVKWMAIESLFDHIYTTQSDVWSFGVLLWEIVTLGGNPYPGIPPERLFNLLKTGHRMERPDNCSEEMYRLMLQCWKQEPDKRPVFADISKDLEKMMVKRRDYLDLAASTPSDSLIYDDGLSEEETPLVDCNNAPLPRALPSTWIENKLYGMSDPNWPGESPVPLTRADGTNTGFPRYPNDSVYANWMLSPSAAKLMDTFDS
# Sequence of Vascular endothelial growth factor receptor 1 (Homo sapiens) (P17948 whole entry): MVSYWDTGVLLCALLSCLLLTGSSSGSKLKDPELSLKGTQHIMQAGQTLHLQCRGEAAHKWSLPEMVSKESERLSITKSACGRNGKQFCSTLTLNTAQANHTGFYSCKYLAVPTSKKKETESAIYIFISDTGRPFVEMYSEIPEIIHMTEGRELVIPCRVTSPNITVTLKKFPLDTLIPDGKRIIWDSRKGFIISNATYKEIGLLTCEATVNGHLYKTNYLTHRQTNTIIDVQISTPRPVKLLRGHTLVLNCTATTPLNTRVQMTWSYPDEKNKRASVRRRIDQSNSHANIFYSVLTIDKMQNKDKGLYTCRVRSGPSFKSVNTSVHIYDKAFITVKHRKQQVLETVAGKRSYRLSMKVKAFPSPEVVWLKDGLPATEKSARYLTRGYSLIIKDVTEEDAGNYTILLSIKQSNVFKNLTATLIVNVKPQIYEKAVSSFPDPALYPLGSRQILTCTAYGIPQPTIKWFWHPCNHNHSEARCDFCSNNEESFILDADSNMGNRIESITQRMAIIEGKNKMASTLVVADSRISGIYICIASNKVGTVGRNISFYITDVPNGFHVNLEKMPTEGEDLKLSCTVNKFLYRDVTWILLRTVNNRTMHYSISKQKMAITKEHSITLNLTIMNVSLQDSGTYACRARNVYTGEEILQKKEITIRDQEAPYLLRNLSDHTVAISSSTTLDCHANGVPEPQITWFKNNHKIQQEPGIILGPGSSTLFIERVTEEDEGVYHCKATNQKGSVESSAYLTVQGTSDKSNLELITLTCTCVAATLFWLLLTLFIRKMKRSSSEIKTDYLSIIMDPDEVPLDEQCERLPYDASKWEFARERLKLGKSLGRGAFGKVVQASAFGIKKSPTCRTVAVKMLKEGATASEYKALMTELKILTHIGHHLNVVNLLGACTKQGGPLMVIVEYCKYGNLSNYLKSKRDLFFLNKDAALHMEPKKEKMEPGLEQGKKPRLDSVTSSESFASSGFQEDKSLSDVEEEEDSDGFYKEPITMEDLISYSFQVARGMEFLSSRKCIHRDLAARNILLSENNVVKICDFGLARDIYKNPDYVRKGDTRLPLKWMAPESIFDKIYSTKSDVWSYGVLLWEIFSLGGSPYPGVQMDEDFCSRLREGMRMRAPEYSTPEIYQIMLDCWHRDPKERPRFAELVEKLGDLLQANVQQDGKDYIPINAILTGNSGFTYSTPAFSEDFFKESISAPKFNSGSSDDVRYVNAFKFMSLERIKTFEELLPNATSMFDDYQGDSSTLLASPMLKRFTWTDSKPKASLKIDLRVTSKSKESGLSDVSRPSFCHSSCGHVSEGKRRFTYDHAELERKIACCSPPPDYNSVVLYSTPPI
# Sequence of Cytochrome P450 3A4 (P08684 whole entry): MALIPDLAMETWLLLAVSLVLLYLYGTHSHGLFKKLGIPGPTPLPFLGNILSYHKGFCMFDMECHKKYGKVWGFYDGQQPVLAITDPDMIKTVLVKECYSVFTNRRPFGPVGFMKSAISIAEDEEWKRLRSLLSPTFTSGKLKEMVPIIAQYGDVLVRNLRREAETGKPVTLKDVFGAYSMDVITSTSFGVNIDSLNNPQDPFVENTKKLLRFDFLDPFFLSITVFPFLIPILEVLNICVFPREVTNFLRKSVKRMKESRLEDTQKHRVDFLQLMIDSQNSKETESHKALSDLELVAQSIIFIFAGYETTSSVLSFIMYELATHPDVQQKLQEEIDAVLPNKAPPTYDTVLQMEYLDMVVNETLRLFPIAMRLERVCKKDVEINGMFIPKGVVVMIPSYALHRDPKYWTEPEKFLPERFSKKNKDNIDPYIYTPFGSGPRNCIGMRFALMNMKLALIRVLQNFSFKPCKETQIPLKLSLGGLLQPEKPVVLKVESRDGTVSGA
smiles,measurement,setting,value
Cc1nn(C)cc1-c1nc2c(N3CCN(Cc4ccc(Cl)cc4)CC3)c(Cl)cnc2[nH]1 [MOBINITINIB],clearance,[1],0.95 mL/min
same,permeability,Caco-2,18.6 ×10⁻⁶ cm/s
same,AUC(0-inf),[2],3.75 µM·h
same,logD,[3],3.84
same,PPB,Plasma,97.3%
same,Activity,Mus musculus [4],Non-toxic
same,IC50,Cytochrome P450 3A4,> 10 µM
same,inhibition,[5],4%
same,inhibition,[6],0.3%
same,inhibition,Mus musculus [7],Active
same,Vd,Mus musculus [8],3.3 L/kg
same,inhibition,[9],1.8%
same,Activity,Mus musculus [10],Non-toxic
same,IC50,Cytochrome P450 1A2,> 10 µM
same,TGI,MV4-11 [11],Dose-dependent effect
same,Activity,MV4-11 [12],Active
same,Activity,MV4-11 [13],60%
